Data on 17 compounds can be found in ChEMBL document CHEMBL1135691, “Synthesis of novel N-1 (allyloxymethyl) analogues of 6-benzyl-1-(ethoxymethyl)-5-isopropyluracil (MKC-442, emivirine) with improved activity against HIV-1 and its mutants” (J Med Chem, 2002).

Where “and” joins values, the source holds several entries; their conditions need not be identical. Equal entries are not always repeated. Structures can show the parent of a compound that is named as a salt. Bounds are passed on as bounds.

One series concerns MT4. Put plainly: (§1) Cytotoxic dose required to reduce the viability of normal uninfected MT-4 cells by 50%. To be noted: read-out: CD50 (the source's name). Format: functional, Homo sapiens.
For series [1], the system named is Human immunodeficiency virus 1. The series can be described thus: Inhibition of HIV-1 IIIB replication in MT-4-infected wild type cells. Format: functional. To be noted: read-out: ED50 (the source's name). The procedure, abridged: (§2)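 MT-4 cells infected with wild-type HIV-1 (IIIB, H9-propagated stock, or HxB2 clone) at MOI 0.005 and cultured 6 days in RPMI 1640 with 10% heat-inactivated FCS and compound dilutions. Infected and uninfected controls without compound run in parallel. Virus expression measured indirectly by MTT. EC50 interpolated from inhibition–concentration plots. Mean of three experiments.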

Series [2] concerns Human immunodeficiency virus 1. The series can be described thus: Effective concentration required to achieve 50% inhibition of HIV-1 multiplication in MT-4-infected Y181C+K103N strain. The class given is functional. The following applies: read-out: ED50 (the source's name). Put shortly: (§3)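 NNRTI-resistant HIV-1 strains infected MT-4 cells at 0.005 MOI. Cells were cultured with serial compound dilutions in RPMI 1640 with 10% heat-inactivated FCS and antibiotics for 6 days, alongside infected and uninfected no-compound controls. Viral expression was quantified indirectly by MTT assay. EC50 was interpolated from percent-inhibition versus concentration plots. Values are means of three separate experiments.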

Series [3] is described as follows: Selective index (CD50 compared to ED50 against HIV-1 IIIB strain). The class given is functional. Put shortly:
(§4)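 Ratio of CD50 to ED50. Both values come from 6-day MT-4 MTT assays: uninfected cultures for cytotoxicity, and cultures infected at MOI 0.005 with the named wild-type strain for antiviral effect. Each value was interpolated from inhibition–concentration plots and is the mean of three experiments.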

Series [4] deals with Human immunodeficiency virus 1. The series can be described thus: (§5) Effective concentration required to achieve 50% inhibition of HIV-1 multiplication in MT-4-infected Y181C strain. Format: functional. The following applies: read-out: ED50 (the source's name). The procedure, abridged:
as §3

Series [5] has as its system Human immunodeficiency virus 1. The series can be described thus: Effective concentration required to achieve 50% inhibition of HIV-1 multiplication in MT-4-infected K103N strain. Format: functional. To be noted: read-out: ED50 (the source's name). Put shortly: as §3
The nature of series [6]: (§6) Selective index as the ratio of CD50 to that of ED50 against HIV-1 HxB2 strain. Format: functional. Put shortly: as §4
Series [7] has as its system Human immunodeficiency virus 1. Put plainly: Effective concentration required to achieve 50% inhibition of HIV-1 multiplication in MT-4-infected wild type cells. Format: functional. To be noted: read-out: ED50 (the source's name). The procedure, abridged:
as §2

For series [8], the system named is Human immunodeficiency virus 1. Described as §5. The class given is functional. The following applies: read-out: ED50 (the source's name). Put shortly:
as §3
This is another data set of the same source.

A short description of series [9]: as §6. Put shortly: as §4
A short description of series [10]: Selective index as the ratio of CD50 to that of ED50 against HIV-1 IIIB strain. Put shortly: as §4
Series [11] can be described thus: as §1. Format: cell-based, MT4. The following applies: human, read-out: CD50 (the source's name).

Consider `C=CCOCn1c(Cc2cc(C)cc(C)c2)c(C(C)C)c(=O)[nH]c1=O`, for which the CC50 in the series with MT4 (Homo sapiens, MT4) is 30000 nM. In addition, the figures for the EC50 in series [1], in series [2] and in series [4] were 0.2 nM, over 100000 nM and over 100000 nM, respectively. The compound further gave an SI in [3] of 150000.
Take `Cc1ccnc2c1NC(=O)c1cccnc1N2C1CC1` [NEVIRAPINE]: the CC50 in the series on MT4 (Homo sapiens, MT4) is over 100000 nM. The EC50 was 380 nM in series [1]; 4300 nM in series [5]; over 100000 nM in [2]; 570 nM in series [7]; over 100000 nM in [4]; 22000 nM in series [8]. Also, the results for the SI in series [6] and in series [3] were over 175 and over 263, respectively.
Consider `CCc1c(Cc2cccc3ccccc23)n(COCC=C(C)C)c(=O)[nH]c1=O`, for which the CC50 in the series on MT4 (Homo sapiens, MT4) is over 100000 nM. In series [1], the EC50 was 300 nM. Also, in series [3], the SI is over 333.
Regarding `O=C1Nc2ccc(Cl)cc2[C@@](C#CC2CC2)(C(F)(F)F)O1` [EFAVIRENZ], the CC50 with MT4 (Homo sapiens, MT4) is over 100000 nM. Further, the EC50 in [1] came out at 10 nM; in series [5] it was 350 nM; in [2], 2700 nM; in [7] it was 40 nM; in series [8] it was 40 nM.
Take `CCc1c(Cc2cc(C)cc(C)c2)n(COCC=C(C)C)c(=O)[nH]c1=O`: the CC50 in the series on MT4 (Homo sapiens, MT4) came out at 36000 nM; in the series on MT4 it was 61000 nM. Besides, the EC50 in [1] is 0.3 nM; in series [5], 90 nM; in series [2], over 100000 nM; in [7], 0.02 nM; in series [4] it was 340 nM; in series [8], 450 nM. Besides, the SI stood at 3.03e+06 in [6] and 120000 in series [3].
As for `C=C(C)COCn1c(Cc2cc(C)cc(C)c2)c(CC)c(=O)[nH]c1=O`, in the series with MT4 (Homo sapiens, MT4), the CC50 was over 100000 nM. Further, the EC50 in series [1] is 2.5 nM; in series [5], 2200 nM; in [2], 28000 nM; in series [7] it was 8 nM; in series [4] it was 360 nM; in series [8], 4000 nM. For the same compound, the SI is over 12500 in [6] and over 40000 in series [3].
For the compound `C=CCOCn1c(Cc2ccccc2)c(C(C)C)c(=O)[nH]c1=O`, the CC50 in the series with MT4 (Homo sapiens, MT4) is over 100000 nM. In addition, the EC50 was 4 nM in [1]; 900 nM in series [5]; over 100000 nM in [2]; 3 nM in series [7]; 100000 nM in [4]; 3300 nM in [8]. Further, the SI is over 33300 in series [6] and over 25000 in series [3].
`C#CCOCn1c(Cc2ccccc2)c(C(C)C)c(=O)[nH]c1=O`: the CC50 with MT4 (Homo sapiens, MT4) was over 100000 nM. Also, the EC50 was 7 nM in series [1], over 100000 nM in series [2] and over 100000 nM in [4]. The same compound registered an SI in series [3] of over 14300.
For `C=C(C)COCn1c(Cc2ccccc2)c(C(C)C)c(=O)[nH]c1=O`, the CC50 with MT4 was 40000 nM and > 100000 nM. Further, the SI in series [9] is over 2000; in [10], 142. The EC50 in series [1] is 280 nM; in series [5], over 100000 nM; in series [2], over 100000 nM; in [7], 50 nM; in series [4], over 100000 nM; in series [8], over 100000 nM.
Turning to `CC(C)Nc1cccnc1N1CCN(C(=O)c2cc3cc(NS(C)(=O)=O)ccc3[nH]2)CC1` [DELAVIRDINE MESYLATE], the CC50 in the series with MT4 (Homo sapiens, MT4) was 42000 nM; in the series on MT4, over 42000 nM. The EC50 was 60 nM in [1]; 3000 nM in series [5]; over 100000 nM in series [2]; 190 nM in series [7]; over 100000 nM in series [4]; 4500 nM in series [8]. The results for the SI in series [6] and in series [3] were over 221 and 700, respectively.
In the case of `C#CCOCn1c(Cc2cc(C)cc(C)c2)c(CC)c(=O)[nH]c1=O`, in the series on MT4 (Homo sapiens, MT4), the CC50 was over 100000 nM. The EC50 in series [1] was 3 nM; in [2], 3000 nM; in [4], over 100000 nM. Moreover, the SI in [3] was over 33300.
In the case of `C=CCOCn1c(Cc2cccc3ccccc23)c(CC)c(=O)[nH]c1=O`, the CC50 in the series on MT4 (Homo sapiens, MT4) is 32000 nM. Moreover, the EC50 in [1] is 1000 nM. Besides, the SI in series [3] amounted to 32.
As for `C=C(C)COCn1c(Cc2cc(C)cc(C)c2)c(C(C)C)c(=O)[nH]c1=O`, the CC50 with MT4 (Homo sapiens, MT4) is over 100000 nM. The EC50 in [1] was found to be 0.15 nM; in series [2], 26000 nM; in series [4], 15000 nM. The SI in series [3] was over 667000.
Turning to `C=C(C)COCn1c(Cc2cccc3ccccc23)c(CC)c(=O)[nH]c1=O`, in the series with MT4 (Homo sapiens, MT4), the CC50 turned out to be 35000 nM. Moreover, in series [1], the EC50 is 1000 nM. This compound also displayed an SI in series [3] of 35.
As for `CC(C)=CCOCn1c(Cc2ccccc2)c(C(C)C)c(=O)[nH]c1=O`, the CC50 was 34000 nM with MT4 (Homo sapiens, MT4) and 32000 nM in series [11]. In addition, the EC50 in [1] was 30 nM; in series [5] it was 3800 nM; in series [2], over 100000 nM; in series [7], 30 nM; in series [4], over 100000 nM; in [8] it was over 100000 nM. For the same compound, the SI in [6] worked out at 1120; in series [3] it was 1070.
With `C=CCOCn1c(Cc2cc(C)cc(C)c2)c(CC)c(=O)[nH]c1=O`, the CC50 in the series with MT4 (Homo sapiens, MT4) is 100000 nM; with MT4, over 100000 nM. Also, the EC50 in [1] is 4 nM; in series [5], 20 nM; in [2], 10000 nM; in series [7] it was 0.02 nM; in [4], 320 nM; in series [8] it was 70 nM. For the same compound, the SI in series [6] is over 5e+06; in [3], 25000.
On to `CC(C)=CCOCn1c(Cc2cc(C)cc(C)c2)c(C(C)C)c(=O)[nH]c1=O`, for which, in the series with MT4 (Homo sapiens, MT4), the CC50 was over 100000 nM. In addition, the EC50 in [1] was 0.2 nM; in [2], 28000 nM; in [4] it was 19000 nM. In series [3], the SI was over 500000.
